Reference: ChEMBL document CHEMBL1772998, “Cytotoxic clerodane diterpenes from Casearia rupestris” (J Nat Prod, 2011)

Columns and labels:
Format in all cases: functional, cell-based
HCT-8 = test: Cytotoxicity against human HCT8 cells after 72 hrs by MTT assay; details: HCT-8, 72 h
Procedure, shortened: (§1)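 Cells grown in RPMI 1640 with 10% FBS, 2 mM glutamine, streptomycin and penicillin at 37 C, 5% CO2. Seeded at 10^5 cells/well (adherent) or 0.3 × 10^6 cells/well (suspension). After 24 h, compounds in DMSO (0.39-25 μg/mL) added; doxorubicin (0.01-0.58 μg/mL) as positive control. After 69 h, MTT 0.5 mg/mL for 3 h. Formazan dissolved in DMSO, A595 read, IC50 by nonlinear regression.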

SF-295 = test: Cytotoxicity against human SF295 cells after 72 hrs by MTT assay; details: SF-295, 72 h; procedure, shortened: as §1
HL-60 = test: Cytotoxicity against human HL60 cells after 72 hrs by MTT assay; details: HL-60, 72 h; procedure, shortened: as §1
MDA-MB-435 = test: Cytotoxicity against human MDA-MB-435 cells after 72 hrs by MTT assay; details: MDA-MB-435, 72 h; procedure, shortened: as §1

Structure (SMILES) | IC50 (HCT-8) [nM] | IC50 (SF-295) [nM] | IC50 (HL-60) [nM] | IC50 (MDA-MB-435) [nM]
C=CC(=C)CC[C@]1(C)[C@H](C)[C@@H](O)[C@H](OC(=O)/C=C\C=C\CCCCC)[C@@]23C(=C[C@H](O)C[C@@H]12)[C@@H](OC(C)=O)O[C@@H]3OC(C)=O (relative stereo) [CASEARUPESTRIN A] | 130 | 360 | 100 | 360
C=CC(=C)CC[C@]1(C)[C@H](C)[C@@H](OC(C)=O)[C@H](OC(=O)/C=C\C=C\CCCCC)[C@@]23C(=C[C@H](OC(C)=O)C[C@@H]12)[C@@H](OC(C)=O)O[C@@H]3OC(C)=O | > 5000 | > 5000 | 4300 | > 5000
COc1cccc2c1C(=O)c1c(O)c3c(c(O)c1C2=O)C[C@@](O)(C(=O)CO)C[C@@H]3O[C@H]1C[C@H](N)[C@H](O)[C@H](C)O1 [DOXORUBICIN] |  | 400 | 40 | 
C=CC(=C)CC[C@]1(C)[C@H](C)[C@@H](OC(=O)/C=C\C=C\CCCCC)[C@H](O)[C@@]23C(=C[C@H](O)C[C@@H]12)[C@@H](OC)O[C@@H]3OC(C)=O (relative stereo) [CASEARUPESTRIN C] | > 5000 | > 5000 | > 5000 | > 5000
C=CC(=C)CC[C@]1(C)[C@H](C)[C@@H](OC(=O)/C=C\C=C\CCCCC)[C@H](OC(C)=O)[C@@]23C(=C[C@H](O)C[C@@H]12)[C@@H](OC(C)=O)O[C@@H]3OC(C)=O (relative stereo) [CASEARUPESTRIN D] | 250 | 430 | 250 | 930
C=CC(=C)CC[C@]1(C)[C@H](C)[C@@H](OC(=O)/C=C\C=C\CCCCC)[C@H](OC(C)=O)[C@@]23C(=C[C@H](OC(C)=O)C[C@@H]12)[C@@H](OC(C)=O)O[C@@H]3OC(C)=O | > 5000 | > 5000 | > 5000 | > 5000
C=CC(=C)CC[C@]1(C)[C@H](C)[C@@H](OC(=O)/C=C\C=C\CCCCC)[C@H](O)[C@@]23C(=C[C@H](O)C[C@@H]12)[C@@H](OC(C)=O)O[C@@H]3OC(C)=O (relative stereo) [CASEARUPESTRIN B] | 280 | 800 | 850 | 1300
